{"data": "Published values pooled from the literature", "target": "Epithelial discoidin domain-containing receptor 1 (DDR1, Homo sapiens, UniProt Q08345)"}
{"Structure (SMILES)": "COc1ncc2cc3ccccc3nc2c1C#N", "assay": "cell-free assay, competition with immobilised ligand", "conditions": "5 µM", "remaining binding [%]": 85}
{"Structure (SMILES)": "Cc1cc(NC(=O)c2cccc(S(F)(F)(F)(F)F)c2)cc(-n2ccn3nc(-c4cccnc4)cc23)c1", "assay": "cell-free assay, competition with immobilised ligand", "conditions": "1 µM", "remaining binding [%]": 0}
{"Structure (SMILES)": "COc1ccnn2ncc(-c3ccnc(N(C)C)n3)c12", "assay": "binding", "conditions": "1 µM", "remaining binding [%]": 100}
{"Structure (SMILES)": "Nc1ncc2c(n1)-c1c([nH]c3ccc(C#CC4CC4)cc13)CCCC2", "assay": "binding, competition with immobilised ligand", "conditions": "1 µM", "remaining binding [%]": 100}
{"Structure (SMILES)": "O=C(c1ccc(Nc2ncc(Cl)c(-c3cc4ccccc4s3)n2)cc1)N1CCC(N2CCCC2)CC1", "assay": "binding, competition with immobilised ligand", "conditions": "1 µM", "remaining binding [%]": 0.4}
{"Structure (SMILES)": "COc1cnc(Nc2cccc(S(N)(=O)=O)c2)nc1N1CCN(c2ccccc2)CC1", "assay": "binding, competition with immobilised ligand", "conditions": "1 µM", "remaining binding [%]": 93}
{"Structure (SMILES)": "O=C(NCCCN1CCOCC1)c1ccc(Nc2ncc(Cl)c(-c3ccc(Cl)s3)n2)cc1", "assay": "binding, competition with immobilised ligand", "conditions": "1 µM", "remaining binding [%]": 84}
{"Structure (SMILES)": "CNC(=O)Nc1ccc2c(c1)CC[C@@]21OC(=O)N(CC(=O)N(Cc2ccc(F)cc2)[C@@H](C)C(F)(F)F)C1=O", "assay": "cell-free assay, competition with immobilised ligand", "conditions": "1 µM", "remaining binding [%]": 100}
{"Structure (SMILES)": "CN(C)c1ncc(F)c(-c2cnn3ncccc23)n1", "assay": "binding", "conditions": "1 µM", "remaining binding [%]": 89}
{"Structure (SMILES)": "Cc1cnc(Nc2ccc(C(=O)N3CCC(N4CCCC4)CC3)cc2)nc1-c1cc2ccccc2s1", "assay": "binding, competition with immobilised ligand", "conditions": "1 µM", "remaining binding [%]": 0.1}
{"Structure (SMILES)": "CNC(=O)[C@@H]1CC[C@@H](n2c(-c3ccc4cnccc4c3)nc3ccc(C(=O)NCc4cccc(C(N)=O)c4)cc32)C1", "assay": "binding, competition with immobilised ligand", "conditions": "1 µM", "remaining binding [%]": 100}
{"Structure (SMILES)": "O=C(NCC1CCOCC1)c1n[nH]cc1NC(=O)c1c(F)cccc1F", "assay": "binding, competition with immobilised ligand", "conditions": "1 µM", "remaining binding [%]": 100}
{"Structure (SMILES)": "FC(F)(F)c1ccc2c(c1)nc(-c1cccnc1)n2C1CC1", "assay": "cell-free assay, competition with immobilised ligand", "conditions": "1 µM", "remaining binding [%]": 100}
{"Structure (SMILES)": "CN(c1nccc(-c2cnn3ncccc23)n1)C1CC1", "assay": "binding", "conditions": "1 µM", "remaining binding [%]": 80}
{"Structure (SMILES)": "CCCOc1ccc([C@H]2[C@H](C(=O)O)[C@@H](c3ccc4c(c3)OCO4)CN2CC(=O)Nc2c(CC)cccc2CC)cc1", "assay": "cell-free assay, competition with immobilised ligand", "conditions": "1 µM", "remaining binding [%]": 100}
{"Structure (SMILES)": "Cc1cnn2ncc(-c3ccnc(N(C)C)n3)c2c1", "assay": "binding", "conditions": "1 µM", "remaining binding [%]": 100}
{"Structure (SMILES)": "O=c1nc(-c2ccccn2)sc2ccccc12", "assay": "cell-free assay, competition with immobilised ligand", "conditions": "1 µM", "remaining binding [%]": 85}
{"Structure (SMILES)": "c1cnn2ncc(-c3ccnc(N4CCC45COC5)n3)c2c1", "assay": "binding", "conditions": "1 µM", "remaining binding [%]": 82}
{"Structure (SMILES)": "O=C(O)c1cc(-c2ccc(C3CCNCC3)cc2)c2ccc(-c3ccc(C(F)(F)F)cc3)cc2c1", "assay": "cell-free assay, competition with immobilised ligand", "conditions": "1 µM", "remaining binding [%]": 100}
{"Structure (SMILES)": "N[C@@H]1CCN(c2nccc(-c3cnn4ncccc34)n2)C1", "assay": "binding", "conditions": "1 µM", "remaining binding [%]": 100}
{"Structure (SMILES)": "c1cncc(-c2cccc(Nc3nccc(NC4CCCCC4)n3)c2)c1", "assay": "binding, competition with immobilised ligand", "conditions": "10 µM", "remaining binding [%]": 27}
